Screening results from PubChem BioAssay.
Cl transport mod = modulators of human KCC2 chloride dependent transport | Q9H2X9 | KCC2 cells, thallium flux FluoZin-2 fluorescence | B-score of Tl+ flux slope (higher = more flux/activation; lower = inhibition) at 10 µM | actives 2.2% (n = 190,000) | AID 1456;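 active = thallium flux slope and its plate-corrected score both differing from the plate sample mean at a set confidence after two filtering rounds, in either direction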;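 note: slope of fluorescence scaled to starting intensity during 10 to 20 s after thallium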
Diaphorase inh = counter-screen for diaphorase-based assays: diaphorase inhibitors and chemical oxidizers | diaphorase resazurin-to-resorufin fluorescence, NADH, 16 min; bacterial (C. kluyveri) enzyme, not human | inhibition, % at 20 µM | actives 0.69% (n = 190,000) | AID 1217;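 active = primary screen inhibition at 20 µM above a set limit, cut at about 50% in these data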;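 note: plate controls were DMSO with full reaction for no effect and wells lacking NADH for full effect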
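Benchmarks: positive control wells lacking NADH, neutral wells with DMSO only. System: bacterial diaphorase enzyme (C. kluyveri). Input: 0.14 U/mL diaphorase, enzyme working solution. Detection: resorufin fluorescence, excitation 544 nm, emission 590 nm. Times: 16-min room-temperature incubation before reading.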
Diaph act CS = diaphorase activation or chemical reduction counter-screen; Diaphorase/resazurin coupled assay, resorufin fluorescence, 16 min; active compounds read high; 1 = vehicle wells, 0 = NADH-free wells; activation factor at 20 µM; actives 0.005% (n = 190,000); AID 1229;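 active = diaphorase activity raised at least twofold by the compound at 20 µM; inactive = activation factor below 2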
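Material: Clostridium kluyveri diaphorase, purified enzyme; Quantity: enzyme 0.07 U/mL final; Medium: HEPES pH 7.4 buffer with MgCl2 and Tween 20; Dosing: single compound dose of 20 µM, 1% DMSO final; Schedule: 16 min reaction at room temperature; Measured by: red resorufin fluorescence at 544/590 nm excitation/emission.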
Lmaj promast = reduces viability of Leishmania major promastigotes | resazurin fluorescence viability | inhibition, % at 10 µM | actives 9% (n = 200,000) | AID 1063; in the data active = inhibition above about 50%;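 note: promastigotes grown with compound for 44 hours at 28 °C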
ROMK primary = modulators of human ROMK potassium channel. P48048. Tet-inducible ROMK, thallium flux fluorescence; actives lie on both sides. B-score at 10 µM. actives 2% (n = 130,000);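 active = signal ratio slope over the read window, or its plate-corrected B-score, at least 3 SD from the plate mean, either direction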;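 note: B-score of the F/F0 ratio slope over 7 to 12 s after thallium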
Target sequence (P48048 whole entry, looked up): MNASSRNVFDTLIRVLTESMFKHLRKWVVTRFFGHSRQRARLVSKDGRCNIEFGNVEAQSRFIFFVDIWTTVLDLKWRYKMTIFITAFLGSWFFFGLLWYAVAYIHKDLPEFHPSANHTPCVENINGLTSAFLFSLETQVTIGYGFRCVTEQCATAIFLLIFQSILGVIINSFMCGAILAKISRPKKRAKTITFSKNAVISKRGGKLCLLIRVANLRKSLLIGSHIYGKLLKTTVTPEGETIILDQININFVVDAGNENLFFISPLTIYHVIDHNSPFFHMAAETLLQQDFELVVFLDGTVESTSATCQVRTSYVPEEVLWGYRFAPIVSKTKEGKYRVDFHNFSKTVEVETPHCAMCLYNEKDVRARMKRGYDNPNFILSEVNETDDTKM
WT yeast gro inh = growth inhibition of WT yeast, mitochondrial fusion screen | mitochondrial fusion phenotypic screen, WT strain | inhibition, % at 10 µM | actives 2.1% (n = 190,000); in the data active = inhibition above about 58%; tested in S. cerevisiae
An asterisk follows results filed as active. Hits are enriched below; roughly 12% of the tested compounds scored in any of these assays.

`COc1cc2c(cc1OC)CN(CC(=O)NC(=O)NC1CCCCC1)CC2` gave Cl transport mod -0.509, Diaphorase inh 1.5, Diaph act CS 1, Lmaj promast 0.3, ROMK primary 1.6 and WT yeast gro inh 10.4.
`O=C(NCC1CCCN(Cc2ccccc2F)C1)c1cccc(C(F)(F)F)c1` (stereo not drawn) gave Cl transport mod -0.136, Diaphorase inh 0.8, Diaph act CS 1, Lmaj promast 61.3*, ROMK primary 0.0326 and WT yeast gro inh 6.8.
For CCOC(=O)c1c(C)[nH]c(C(=O)OCC(=O)Nc2cc(Cl)ccc2OC)c1C the results were Cl transport mod 0.741, Diaphorase inh -10.3, Diaph act CS 1.1, Lmaj promast 2.8 and WT yeast gro inh 85.4*.
COc1ccc(C2=Nn3c([n+](C)c4ccccc43)SC2)cc1 was read as Cl transport mod 1.55, Diaphorase inh 7.2, Diaph act CS 0.9, Lmaj promast 100.1* and WT yeast gro inh 35.8.
C=CCN(Cc1nc(-c2ccc(OC)c(OC)c2)oc1C)C1CCS(=O)(=O)C1 (stereo not drawn) was read as Cl transport mod 0.907, Lmaj promast 53.6* and WT yeast gro inh 13.6.
For COc1ccc(C)cc1N(CC(=O)N/N=C/c1ccc2c(c1)OCO2)S(C)(=O)=O the results were Cl transport mod -0.571, Diaphorase inh 14.0, Diaph act CS 0.9, Lmaj promast 8.8, ROMK primary 0.163 and WT yeast gro inh -4.4.
For CC1CCCCC1NC(=O)/C(C#N)=C/c1ccc2c(c1)OCCO2 (stereo not drawn) the results were Cl transport mod -1.46, Diaphorase inh 13.3, Diaph act CS 0.9, Lmaj promast 59.3*, ROMK primary -2.37 and WT yeast gro inh 0.1.
Screening CSc1cccc(CN2CCCC(CO)(Cc3cccc(Cl)c3)C2)c1 (stereo not drawn) returned Cl transport mod -0.602, Lmaj promast 1.2, ROMK primary -0.153 and WT yeast gro inh 29.8.
Screening C/C=C/C(=O)Nc1cccc(C2=NOC3(C2)C[C@@H](C(N)=O)N(C(=O)/C(C)=C/C)C3)c1 (stereo partly drawn) returned Cl transport mod -1.44.
Cc1ccccc1NC(=S)NC(=O)c1cc(-c2ccccc2)nc2ccccc12 was read as Cl transport mod 14.3*, Diaphorase inh 16.0, Diaph act CS 0.8, Lmaj promast 40.1 and WT yeast gro inh 11.8.
For NC(=S)N/N=C/c1ccccc1OCCSc1ccc(Cl)cc1 the results were Cl transport mod 1.56, Diaphorase inh 22.8, Diaph act CS 0.8, Lmaj promast 100.3*, ROMK primary -0.081 and WT yeast gro inh 64.3*.
`O=C(NCCCO)c1cc([N+](=O)[O-])cc2c1C=Cc1ccccc1O2` gave Cl transport mod 0.415, Diaphorase inh 16.1, Diaph act CS 0.8, Lmaj promast 96.5*, ROMK primary 0.427 and WT yeast gro inh 1.2.
Screening CC(C)CCN1CCN(C2CCN(c3ccccc3)CC2)CC1CCO (stereo not drawn) returned Cl transport mod -0.523, Diaphorase inh 2.1, Diaph act CS 1, Lmaj promast 89.0*, ROMK primary 0.0697 and WT yeast gro inh -14.7.
For CCOC(=O)C1(CCOC)CCN(Cc2nc(C(C)C)cs2)CC1 the results were Cl transport mod 0.122, Diaphorase inh 10.8, Diaph act CS 0.9, Lmaj promast -5.1, ROMK primary -0.114 and WT yeast gro inh 1.6.
CC(C)CCn1c(N)c(S(=O)(=O)c2cccs2)c2nc3ccccc3nc21 was read as Cl transport mod 0.318, Diaphorase inh 24.2, Diaph act CS 0.8, Lmaj promast 69.7* and WT yeast gro inh -4.3.
For CCOc1ccccc1Nc1nc(N)nc(CN2CCCCC2C)n1 (stereo not drawn) the results were Cl transport mod 0.71, Lmaj promast 17.4, ROMK primary -0.163 and WT yeast gro inh -8.0.
Screening COc1ccc(CNC(=O)Cc2csc(Nc3nc(=S)[nH]c4ccccc34)n2)cc1 returned Cl transport mod 7*, Diaphorase inh 5.4, Diaph act CS 0.9, Lmaj promast -5.5 and WT yeast gro inh -3.9.
Screening Cc1cc(Cl)ccc1OCCCC(=O)OCC(=O)c1c(N)n(C)c(=O)n(C)c1=O returned Cl transport mod -0.375.
Cc1c(NC(=S)NC(NC(=O)C(C)C)C(Cl)(Cl)Cl)c(=O)n(-c2ccccc2)n1C (stereo not drawn) was read as Cl transport mod 0.489, Diaphorase inh 10.8, Diaph act CS 0.9, Lmaj promast -4.5 and WT yeast gro inh 5.0.
Screening CCOc1ccc(NCc2nnc(SCc3ccc(Cl)cc3)n2-c2ccccc2)cc1 returned Cl transport mod -1.68, Diaphorase inh 24.7, Diaph act CS 0.8, Lmaj promast 24.1, ROMK primary -0.671 and WT yeast gro inh 60.3*.
`O=C(NC1CCCCC1)C(c1cccs1)N(Cc1cccs1)C(=O)c1cccs1` (stereo not drawn) gave Cl transport mod 0.142, Diaphorase inh 14.9, Diaph act CS 0.9, Lmaj promast 98.7*, ROMK primary -2.22 and WT yeast gro inh 20.8.
Screening CC1(C)CC(=O)C2=C(C1)NC1=C(C(=O)c3ccccc31)C2c1ccccc1 (stereo not drawn) returned Cl transport mod -1.83, Diaphorase inh 29.3, Diaph act CS 0.7, Lmaj promast 88.6* and WT yeast gro inh 10.6.
For Cc1cc(C)nc(SCC(=O)N/N=C/c2cccc([N+](=O)[O-])c2)n1 the results were Cl transport mod 0.0429, Diaphorase inh 17.3, Diaph act CS 0.8, Lmaj promast 1.8 and WT yeast gro inh -24.3.
`CNC(=S)N=Nc1c(O)[nH]c2ccc(C(C)C)cc12` gave Cl transport mod 6.59*, Diaphorase inh 20.3, Diaph act CS 0.8, Lmaj promast 4.6 and WT yeast gro inh -11.7.
Screening CN(C(=O)c1cc2c(s1)-c1ccccc1S(=O)(=O)C2)c1ccccc1 returned Cl transport mod 0.743 and ROMK primary -0.454.
Screening CCc1nnc(NC(=O)c2cc(S(=O)(=O)N3CCOCC3)ccc2N2CCCCC2)s1 returned Cl transport mod -0.0086, Diaphorase inh 16.6, Diaph act CS 0.8, Lmaj promast 10.0, ROMK primary 0.0671 and WT yeast gro inh -23.8.
O=C(NCCN1C(=O)S/C(=C/c2cccnc2)C1=O)C1CC(=O)N(Cc2ccccc2)C1 (stereo not drawn) was read as Cl transport mod -0.0158, Diaphorase inh 10.5, Diaph act CS 0.9, Lmaj promast -3.7, ROMK primary -0.94 and WT yeast gro inh 7.8.
`Nc1c(S(=O)(=O)c2cccs2)c2nc3ccccc3nc2n1CCc1ccccc1` gave Cl transport mod 0.974, Diaphorase inh 33.6, Diaph act CS 0.7, Lmaj promast 76.5* and WT yeast gro inh -12.8.
CC1CCN(C(=S)Nc2ccc(F)cc2)CC1 was read as Cl transport mod -0.209, Diaphorase inh 1.0, Diaph act CS 1, Lmaj promast -4.7 and WT yeast gro inh -4.4.
`O=C(Nc1ccc(N2CCOCC2)cc1)Nc1ccc2nc(-c3ccco3)c(-c3ccco3)nc2c1` gave Cl transport mod -0.825, Diaphorase inh 21.2, Diaph act CS 0.8, Lmaj promast -6.0 and WT yeast gro inh -39.1.
C(=N\Nc1nc(N2CCCCCC2)nc(N2CCCCCC2)n1)/c1ccccc1 was read as Cl transport mod 0.46, Diaphorase inh 15.7, Diaph act CS 0.8, Lmaj promast 61.0* and WT yeast gro inh 68.2*.
